Laboratory results taken from ChEMBL document CHEMBL4673214, “Synthesis and antibacterial bioactivities of cationic deacetyl linezolid amphiphiles” (Eur J Med Chem, 2018).
In brackets after ≈: the same amount, converted by molar mass. Activity calls are given as the source filed them. The calls are words filed in the database; no cut-off is given here.

Experiments:
Klebsiella pneumoniae [1] = assay: Antibacterial activity against carbapenem-resistant Klebsiella pneumoniae clinical isolate 8 assessed as reduction in bacterial growth incubated for 16 to 20 hrs by CLSI-based broth microdilution method; assay type: functional; details: time 16-20 hrs
In short: (§1)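 Clinical isolates tested by broth microdilution in cation-adjusted Mueller-Hinton broth. Cultures grown 4-6 h (~10^8 CFU/mL) were diluted to ~10^6 CFU/mL and mixed 1:1 with compound serial dilutions made from 256 down to 0.5 µg/mL (pre-mixing). Plates held at 37 °C for 16-20 h, then read for growth. Each concentration run in duplicate, whole experiment at least twice.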

Enterobacteriaceae [2] = assay: Antibacterial activity against NDM1 producing carbapenem-resistant Enterobacteriaceae clinical isolate 6 assessed as reduction in bacterial growth incubated for 16 to 20 hrs by CLSI-based broth microdilution method; assay type: functional; details: time 16-20 hrs; in short: as §1
Escherichia coli = assay: Antibacterial activity against Escherichia coli ATCC 25922 assessed as reduction in bacterial growth incubated 16 to 20 hrs by CLSI-based broth microdilution method; assay type: functional; details: time 16-20 hrs
In short: (§2)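 Broth microdilution following CLSI, in cation-adjusted Mueller-Hinton broth. Inoculum from a 4-6 h culture (~10^8 CFU/mL), diluted to ~10^6 CFU/mL. Water stocks were serially diluted in MHB (256 to 0.5 µg/mL) and mixed 1:1 with the inoculum. Plates ran 16-20 h at 37 °C. MIC was read visually. Each concentration was tested in duplicate, and the experiment was repeated at least twice.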

Staphylococcus aureus [3] = assay: Antibacterial activity against methicillin-resistant Staphylococcus aureus clinical isolate 10 assessed as reduction in bacterial growth incubated for 16 to 20 hrs by CLSI-based broth microdilution method; assay type: functional; details: time 16-20 hrs; in short: as §1
Klebsiella pneumoniae [4] = assay: Antibacterial activity against carbapenem-resistant Klebsiella pneumoniae clinical isolate 2 assessed as reduction in bacterial growth incubated for 16 to 20 hrs by CLSI-based broth microdilution method; assay type: functional; details: time 16-20 hrs; in short: as §1
Cell membrane [5] = assay: Induction of cytoplasmic membrane depolarization in Staphylococcus aureus ATCC 29213 at 20 ug/ml measured for 12 mins by DiSC35 dye-based fluorescence assay; assay type: subcellular; details: dose 20.0 µg/ml
In short: (§3)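 Mid-log bacteria were washed and resuspended at ~10^8 CFU/mL: S. aureus in PBS, E. coli in 5 mM HEPES/5 mM glucose/100 mM KCl (1:1:1). Cells were loaded with diSC35 (10 µM stock) for 30 min (S. aureus) or 40 min (E. coli, plus EDTA). Fluorescence (ex 622/em 670 nm) was read for an 8 min baseline, then every 2 min for 12 min after compound at 20 µg/mL final. Water served as control.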

Cell membrane [6] = assay: Induction of cytoplasmic membrane depolarization in Escherichia coli ATCC 25922 at 20 ug/ml measured for 12 mins by DiSC35 dye-based fluorescence assay; assay type: subcellular; details: dose 20.0 µg/ml; in short: as §3
Staphylococcus aureus [7] = assay: Antibacterial activity against methicillin-resistant Staphylococcus aureus clinical isolate 8 assessed as reduction in bacterial growth incubated for 16 to 20 hrs by CLSI-based broth microdilution method; assay type: functional; details: time 16-20 hrs; in short: as §1
Klebsiella pneumoniae [8] = assay: Antibacterial activity against carbapenem-resistant Klebsiella pneumoniae clinical isolate 4 assessed as reduction in bacterial growth incubated for 16 to 20 hrs by CLSI-based broth microdilution method; assay type: functional; details: time 16-20 hrs; in short: as §1
Staphylococcus aureus [9] = assay: Antibacterial activity against methicillin-resistant Staphylococcus aureus clinical isolate 6 assessed as reduction in bacterial growth incubated for 16 to 20 hrs by CLSI-based broth microdilution method; assay type: functional; details: time 16-20 hrs; in short: as §1
Enterobacteriaceae [10] = assay: Antibacterial activity against NDM1 producing carbapenem-resistant Enterobacteriaceae clinical isolate 10 assessed as reduction in bacterial growth incubated for 16 to 20 hrs by CLSI-based broth microdilution method; assay type: functional; details: time 16-20 hrs; in short: as §1
Enterobacteriaceae [11] = assay: Antibacterial activity against NDM1 producing carbapenem-resistant Enterobacteriaceae clinical isolate 9 assessed as reduction in bacterial growth incubated for 16 to 20 hrs by CLSI-based broth microdilution method; assay type: functional; details: time 16-20 hrs; in short: as §1
Salmonella enterica = assay: Antibacterial activity against Salmonella enterica ATCC 8387 assessed as reduction in bacterial growth incubated for 16 to 20 hrs by CLSI-based broth microdilution method; assay type: functional; details: time 16-20 hrs; in short: as §2
Enterobacteriaceae [12] = assay: Antibacterial activity against NDM1 producing carbapenem-resistant Enterobacteriaceae clinical isolate 4 assessed as reduction in bacterial growth incubated for 16 to 20 hrs by CLSI-based broth microdilution method; assay type: functional; details: time 16-20 hrs; in short: as §1
Staphylococcus aureus [13] = assay: Antibacterial activity against methicillin-resistant Staphylococcus aureus clinical isolate 2 assessed as reduction in bacterial growth incubated for 16 to 20 hrs by CLSI-based broth microdilution method; assay type: functional; details: time 16-20 hrs; in short: as §1
Staphylococcus aureus [14] = assay: Antibacterial activity against methicillin-resistant Staphylococcus aureus clinical isolate 9 assessed as reduction in bacterial growth incubated for 16 to 20 hrs by CLSI-based broth microdilution method; assay type: functional; details: time 16-20 hrs; in short: as §1
Enterococcus faecalis = assay: Antibacterial activity against Enterococcus faecalis ATCC 29212 assessed as reduction in bacterial growth incubated 16 to 20 hrs by CLSI-based broth microdilution method; assay type: functional; details: time 16-20 hrs; in short: as §2
Klebsiella pneumoniae [15] = assay: Antibacterial activity against carbapenem-resistant Klebsiella pneumoniae clinical isolate 5 assessed as reduction in bacterial growth incubated for 16 to 20 hrs by CLSI-based broth microdilution method; assay type: functional; details: time 16-20 hrs; in short: as §1
Enterobacteriaceae [16] = assay: Antibacterial activity against NDM1 producing carbapenem-resistant Enterobacteriaceae clinical isolate 2 assessed as reduction in bacterial growth incubated for 16 to 20 hrs by CLSI-based broth microdilution method; assay type: functional; details: time 16-20 hrs; in short: as §1
Klebsiella pneumoniae [17] = assay: Antibacterial activity against carbapenem-resistant Klebsiella pneumoniae clinical isolate 6 assessed as reduction in bacterial growth incubated for 16 to 20 hrs by CLSI-based broth microdilution method; assay type: functional; details: time 16-20 hrs; in short: as §1
Cell membrane [18] = assay: Induction of inner membrane permeabilization in Escherichia coli ATCC 25922 at 20 ug/ml measured for 12 mins by propidium iodide staining based fluorescence microscopic analysis; details: dose 20.0 µg/ml
In short: (§4)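 Mid-log bacteria were washed and resuspended at ~10^8 CFU/mL and preincubated with propidium iodide (10 µM stock) for 30 min (S. aureus) or 40 min (E. coli). Fluorescence (ex 535/em 617 nm) was read on a plate for an 8 min baseline, then every 2 min for 12 min after compound at 20 µg/mL final. Water served as control.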

Staphylococcus aureus [19] = assay: Antibacterial activity against methicillin-resistant Staphylococcus aureus clinical isolate 3 assessed as reduction in bacterial growth incubated for 16 to 20 hrs by CLSI-based broth microdilution method; assay type: functional; details: time 16-20 hrs; in short: as §1
Cell membrane [20] = assay: Induction of inner membrane permeabilization in Staphylococcus aureus ATCC 29213 at 20 ug/ml measured for 12 mins by propidium iodide staining based fluorescence microscopic analysis; details: dose 20.0 µg/ml; in short: as §4
Enterobacteriaceae [21] = assay: Antibacterial activity against NDM1 producing carbapenem-resistant Enterobacteriaceae clinical isolate 5 assessed as reduction in bacterial growth incubated for 16 to 20 hrs by CLSI-based broth microdilution method; assay type: functional; details: time 16-20 hrs; in short: as §1
Enterobacteriaceae [22] = assay: Antibacterial activity against NDM1 producing carbapenem-resistant Enterobacteriaceae clinical isolate 3 assessed as reduction in bacterial growth incubated for 16 to 20 hrs by CLSI-based broth microdilution method; assay type: functional; details: time 16-20 hrs; in short: as §1
Staphylococcus aureus [23] = assay: Antibacterial activity against methicillin-resistant Staphylococcus aureus clinical isolate 7 assessed as reduction in bacterial growth incubated for 16 to 20 hrs by CLSI-based broth microdilution method; assay type: functional; details: time 16-20 hrs; in short: as §1
Klebsiella pneumoniae [24] = assay: Antibacterial activity against carbapenem-resistant Klebsiella pneumoniae clinical isolate 3 assessed as reduction in bacterial growth incubated for 16 to 20 hrs by CLSI-based broth microdilution method; assay type: functional; details: time 16-20 hrs; in short: as §1
Klebsiella pneumoniae [25] = assay: Antibacterial activity against carbapenem-resistant Klebsiella pneumoniae clinical isolate 9 assessed as reduction in bacterial growth incubated for 16 to 20 hrs by CLSI-based broth microdilution method; assay type: functional; details: time 16-20 hrs; in short: as §1
Staphylococcus aureus [26] = assay: Antibacterial activity against Staphylococcus aureus ATCC 29213 assessed as reduction in bacterial growth incubated for 16 to 20 hrs by CLSI-based broth microdilution method; assay type: functional; details: time 16-20 hrs; in short: as §2

SMILES	MIC (Klebsiella pneumoniae [1]) [µg/mL]	MIC (Enterobacteriaceae [2]) [µg/mL]	MIC (Escherichia coli) [µg/mL]	MIC (Staphylococcus aureus [3]) [µg/mL]	MIC (Klebsiella pneumoniae [4]) [µg/mL]	Activity (Cell membrane [5])	Activity (Cell membrane [6])	MIC (Staphylococcus aureus [7]) [µg/mL]	MIC (Klebsiella pneumoniae [8]) [µg/mL]	MIC (Staphylococcus aureus [9]) [µg/mL]	MIC (Enterobacteriaceae [10]) [µg/mL]	MIC (Enterobacteriaceae [11]) [µg/mL]	MIC (Salmonella enterica) [µg/mL]	MIC (Enterobacteriaceae [12]) [µg/mL]	MIC (Staphylococcus aureus [13]) [µg/mL]	MIC (Staphylococcus aureus [14]) [µg/mL]	MIC (Enterococcus faecalis) [µg/mL]	MIC (Klebsiella pneumoniae [15]) [µg/mL]	MIC (Enterobacteriaceae [16]) [µg/mL]	MIC (Klebsiella pneumoniae [17]) [µg/mL]	also measured
CCCCCCCCCCCN(C[C@H]1CN(c2ccc(N3CCOCC3)c(F)c2)C(=O)O1)C(=O)[C@@H](N)CCCCN.Cl.Cl	16	16	8	4	16	Active	Active	4	16	2	16	16	16	16	4	4	4	16	> 64	16	Activity (Cell membrane [18]): Active; MIC (Staphylococcus aureus [19]): 2 µg/mL; Activity (Cell membrane [20]): Active; MIC (Enterobacteriaceae [21]): 8 µg/mL; MIC (Enterobacteriaceae [22]): 16 µg/mL; MIC (Staphylococcus aureus [23]): 2 µg/mL; MIC (Klebsiella pneumoniae [24]): 16 µg/mL; MIC (Klebsiella pneumoniae [25]): 16 µg/mL; MIC (Staphylococcus aureus [26]): 2 µg/mL
C[C@@H](O)[C@H]1C(=O)N2C(C(=O)O)=C(S[C@@H]3CN[C@H](C(=O)N(C)C)C3)[C@H](C)[C@H]12 [MEROPENEM]	32 (≈ 83.4 µM)	2 (≈ 5.22 µM)	< 0.125	32 (≈ 83.4 µM)	> 64	inactive	inactive	64 (≈ 167 µM)	32 (≈ 83.4 µM)	32 (≈ 83.4 µM)	> 64	> 64	< 0.125	64 (≈ 167 µM)	64 (≈ 167 µM)	64 (≈ 167 µM)	4 (≈ 10.4 µM)	32 (≈ 83.4 µM)	16 (≈ 41.7 µM)	> 64	Activity (Cell membrane [18]): inactive; MIC (Staphylococcus aureus [19]): 32 µg/mL (≈ 83.4 µM); Activity (Cell membrane [20]): inactive; MIC (Enterobacteriaceae [21]): 8 µg/mL (≈ 20.9 µM); MIC (Enterobacteriaceae [22]): 64 µg/mL (≈ 167 µM); MIC (Staphylococcus aureus [23]): 64 µg/mL (≈ 167 µM); MIC (Klebsiella pneumoniae [24]): 2 µg/mL (≈ 5.22 µM); MIC (Klebsiella pneumoniae [25]): > 64 µg/mL; MIC (Staphylococcus aureus [26]): 0.125 µg/mL (≈ 0.326 µM)
